According to ChEMBL document CHEMBL1629690, “Development of hexadecyloxypropyl tenofovir (CMX157) for treatment of infection caused by wild-type and nucleoside/nucleotide-resistant HIV” (Antimicrob Agents Chemother, 2010):

What was measured:
[1] = tested on: Human immunodeficiency virus 1; assay: Antiviral activity against HIV1 isolate 220 harboring reverse transcriptase K70E/M184V mutant gene by phenosense assay relative to wild type; assay type: functional
In short: (§1)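 PhenoSense HIV recombinant virus assay: patient-derived HIV-1 with major NRTI resistance mutations tested against increasing drug concentrations to give inhibition curves. EC50 is the concentration giving 50% inhibition. Fold change is the test recombinant EC50 divided by the EC50 of a drug-sensitive wild-type reference virus. Panel of 30 NRTI-resistant isolates plus two wild-type viruses.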

[2] = tested on: Human immunodeficiency virus 1; assay: Antiviral activity against HIV1 isolate 215 harboring reverse transcriptase D67N/K70E mutant gene by phenosense assay relative to wild type; assay type: functional; in short: as §1
[3] = tested on: Human immunodeficiency virus 1; assay: Antiviral activity against HIV1 isolate 211 harboring reverse transcriptase D67N/K70R/T215F/K219E/M184V mutant gene by phenosense assay; assay type: functional, organism-based; conditions: Human immunodeficiency virus 1, isolate 211; in short: as §1
[4] = tested on: Human immunodeficiency virus 1; assay: Antiviral activity against HIV1 isolate 058 harboring reverse transcriptase M41L/D67N/K70R/L210W/T215F/K219Q mutant gene by phenosense assay relative to wild type; assay type: functional
In short: (§2)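 Recombinant-virus PhenoSense HIV assay run on a panel of 30 NRTI-resistant HIV-1 mutants and two wild-type viruses. Each virus is tested across increasing drug concentrations to give an inhibition curve and EC50. Fold change is the test recombinant EC50 divided by the EC50 of the drug-sensitive wild-type reference virus.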

[5] = tested on: Human immunodeficiency virus 1; assay: Antiviral activity against HIV1 isolate 066 harboring reverse transcriptase 184V mutant gene by phenosense assay relative to wild type; assay type: functional; in short: as §2
[6] = tested on: Human immunodeficiency virus 1; assay: Antiviral activity against HIV1 isolate 217 harboring reverse transcriptase D67N/K70E/M184V mutant gene by phenosense assay; assay type: functional, organism-based; conditions: Human immunodeficiency virus 1, isolate 217; in short: as §1
[7] = tested on: Human immunodeficiency virus 1; assay: Antiviral activity against HIV1 isolate 066 harboring reverse transcriptase 184V mutant gene by phenosense assay; assay type: functional, organism-based; conditions: Human immunodeficiency virus 1, isolate 066; in short: as §2
[8] = tested on: Human immunodeficiency virus 1; assay: Antiviral activity against HIV1 isolate 180 harboring reverse transcriptase K65R mutant gene obtained as site-directed mutant of NL4-3 by phenosense assay; assay type: functional, organism-based; conditions: Human immunodeficiency virus 1, isolate 180; in short: as §2
[9] = tested on: Human immunodeficiency virus 1; assay: Antiviral activity against HIV1 isolate 160 harboring reverse transcriptase S68G/V75(I/T)/F77L/Y115F/F116Y /Q151M mutant gene by phenosense assay relative to wild type; assay type: functional; in short: as §2
[10] = tested on: Human immunodeficiency virus 1; assay: Antiviral activity against HIV1 isolate 212 harboring reverse transcriptase L210W/T215Y mutant gene by phenosense assay relative to wild type; assay type: functional; in short: as §1
[11] = tested on: Human immunodeficiency virus 1; assay: Antiviral activity against HIV1 isolate 206 harboring reverse transcriptase D67N/K70R mutant gene by phenosense assay; assay type: functional, organism-based; conditions: Human immunodeficiency virus 1, isolate 206; in short: as §1
[12] = tested on: Human immunodeficiency virus 1; assay: Antiviral activity against HIV1 isolate 206 harboring reverse transcriptase D67N/K70R mutant gene by phenosense assay relative to wild type; assay type: functional; in short: as §1
[13] = tested on: Human immunodeficiency virus 1; assay: Antiviral activity against HIV1 isolate 057 expressing wild type reverse transcriptase gene by phenosense assay; assay type: functional, organism-based; conditions: Human immunodeficiency virus 1, isolate 057
In short: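 In the PhenoSense recombinant virus assay, virus was tested against increasing drug concentrations. EC50 came from the inhibition curve and was compared with a drug-sensitive reference virus.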

[14] = tested on: Human immunodeficiency virus 1; assay: Antiviral activity against HIV1 isolate 069 harboring reverse transcriptase D67E/T69SSG/V75M/M184V/L210W/T215Y mutant gene by phenosense assay; assay type: functional, organism-based; conditions: Human immunodeficiency virus 1, isolate 069; in short: as §2
[15] = tested on: Human immunodeficiency virus 1; assay: Antiviral activity against HIV1 isolate 220 harboring reverse transcriptase K70E/M184V mutant gene by phenosense assay; assay type: functional, organism-based; conditions: Human immunodeficiency virus 1, isolate 220; in short: as §1
[16] = tested on: Human immunodeficiency virus 1; assay: Antiviral activity against HIV1 isolate 166 harboring reverse transcriptase L74V mutant gene obtained as site-directed mutant of NL4-3 by phenosense assay relative to wild type; assay type: functional; in short: as §2
[17] = tested on: Human immunodeficiency virus 1; assay: Antiviral activity against HIV1 isolate 166 harboring reverse transcriptase L74V mutant gene obtained as site-directed mutant of NL4-3 by phenosense assay; assay type: functional, organism-based; conditions: Human immunodeficiency virus 1, isolate 166; in short: as §2
[18] = tested on: Human immunodeficiency virus 1; assay: Antiviral activity against HIV1 isolate 204 harboring reverse transcriptase M41L/L210W/T215Y/M184V mutant gene by phenosense assay relative to wild type; assay type: functional; in short: as §1
[19] = tested on: Human immunodeficiency virus 1; assay: Antiviral activity against HIV1 isolate 069 harboring reverse transcriptase D67E/T69SSG/V75M/M184V/L210W/T215Y mutant gene by phenosense assay relative to wild type; assay type: functional; in short: as §2
[20] = tested on: Human immunodeficiency virus 1; assay: Antiviral activity against HIV1 isolate 200 harboring reverse transcriptase M41L/L210W/T215Y mutant gene by phenosense assay; assay type: functional, organism-based; conditions: Human immunodeficiency virus 1, isolate 200; in short: as §2
[21] = tested on: Human immunodeficiency virus 1; assay: Antiviral activity against HIV1 isolate 203 harboring reverse transcriptase M41L/L210W/T215Y/M184V mutant gene by phenosense assay relative to wild type; assay type: functional; in short: as §1
[22] = tested on: Human immunodeficiency virus 1; assay: Antiviral activity against HIV1 isolate 201 harboring reverse transcriptase M41L/L210W/T215Y mutant gene by phenosense assay relative to wild type; assay type: functional; in short: as §1
[23] = tested on: Human immunodeficiency virus 1; assay: Antiviral activity against HIV1 isolate 188 harboring reverse transcriptase T215Y/M184V mutant gene by phenosense assay relative to wild type; assay type: functional; in short: as §2
[24] = tested on: Human immunodeficiency virus 1; assay: Antiviral activity against HIV1 isolate 185 harboring reverse transcriptase T215Y mutant gene by phenosense assay; assay type: functional, organism-based; conditions: Human immunodeficiency virus 1, isolate 185; in short: as §2
[25] = tested on: Human immunodeficiency virus 1; assay: Antiviral activity against HIV1 isolate 203 harboring reverse transcriptase M41L/L210W/T215Y/M184V mutant gene by phenosense assay; assay type: functional, organism-based; conditions: Human immunodeficiency virus 1, isolate 203; in short: as §1
[26] = tested on: Human immunodeficiency virus 1; assay: Antiviral activity against HIV1 isolate 063 harboring reverse transcriptase M41L/D67N/K70R/M184V/L210W/T215Y/K219E mutant gene by phenosense assay relative to wild type; assay type: functional; in short: as §2
[27] = tested on: Human immunodeficiency virus 1; assay: Antiviral activity against HIV1 isolate 153 harboring reverse transcriptase L74V mutant gene by phenosense assay relative to wild type; assay type: functional; in short: as §2
[28] = tested on: Human immunodeficiency virus 1; assay: Antiviral activity against HIV1 isolate 063 harboring reverse transcriptase M41L/D67N/K70R/M184V/L210W/T215Y/K219E mutant gene by phenosense assay; assay type: functional, organism-based; conditions: Human immunodeficiency virus 1, isolate 063; in short: as §2
[29] = tested on: Human immunodeficiency virus 1; assay: Antiviral activity against HIV1 isolate 194 harboring reverse transcriptase M41L/T215Y/M184V mutant gene by phenosense assay relative to wild type; assay type: functional; in short: as §2
[30] = tested on: Human immunodeficiency virus 1; assay: Antiviral activity against HIV1 isolate 201 harboring reverse transcriptase M41L/L210W/T215Y mutant gene by phenosense assay; assay type: functional, organism-based; conditions: Human immunodeficiency virus 1, isolate 201; in short: as §2
[31] = tested on: Human immunodeficiency virus 1; assay: Antiviral activity against HIV1 isolate 204 harboring reverse transcriptase M41L/L210W/T215Y/M184V mutant gene by phenosense assay; assay type: functional, organism-based; conditions: Human immunodeficiency virus 1, isolate 204; in short: as §1
[32] = tested on: Human immunodeficiency virus 1; assay: Antiviral activity against HIV1 isolate 194 harboring reverse transcriptase M41L/T215Y/M184V mutant gene by phenosense assay; assay type: functional, organism-based; conditions: Human immunodeficiency virus 1, isolate 194; in short: as §2
[33] = tested on: Human immunodeficiency virus 1; assay: Antiviral activity against HIV1 isolate 185 harboring reverse transcriptase T215Y mutant gene by phenosense assay relative to wild type; assay type: functional; in short: as §2
[34] = tested on: Human immunodeficiency virus 1; assay: Antiviral activity against HIV1 isolate 174 harboring reverse transcriptase M184V mutant gene obtained as site-directed mutant of NL4-3 by phenosense assay relative to wild type; assay type: functional; in short: as §2
[35] = tested on: Human immunodeficiency virus 1; assay: Antiviral activity against HIV1 isolate 162 harboring reverse transcriptase A62V/V75I/F77L/Y115F/F116Y/Q151M/M184V mutant gene by phenosense assay relative to wild type; assay type: functional; in short: as §2

Compound | fold change (FC) [1] | fold change (FC) [2] | EC50 [3] [nM] | fold change (FC) [4] | fold change (FC) [5] | EC50 [6] [nM] | EC50 [7] [nM] | EC50 [8] [nM] | fold change (FC) [9] | fold change (FC) [10] | EC50 [11] [nM] | fold change (FC) [12] | EC50 [13] [nM] | EC50 [14] [µM] | EC50 [15] [nM] | fold change (FC) [16] | EC50 [17] [nM] | fold change (FC) [18] | fold change (FC) [19] | EC50 [20] [nM] | further results
Cc1cn([C@H]2C=C[C@@H](CO)O2)c(=O)[nH]c1=O [STAVUDINE] | 0.65 | 0.94 | 790 | 3.7 | 0.77 | 420 | 460 | 830 | 9.3 | 1.6 | 780 | 1.3 | 480 | 6.8 | 390 | 1.1 | 630 | 1.8 | 11 | 1200 | fold change (FC) [21]: 1.5; fold change (FC) [22]: 1.8; fold change (FC) [23]: 1.1; EC50 [24]: 830 nM; EC50 [25]: 880 nM; fold change (FC) [26]: 2.3; fold change (FC) [27]: 1; EC50 [28]: 1400 nM; fold change (FC) [29]: 1.5; EC50 [30]: 1100 nM; EC50 [31]: 1100 nM; EC50 [32]: 860 nM; fold change (FC) [33]: 1.4; fold change (FC) [34]: 0.68; fold change (FC) [35]: 7.1
Cc1cn([C@H]2C[C@H](N=[N+]=[N-])[C@@H](CO)O2)c(=O)[nH]c1=O [ZIDOVUDINE] | 0.13 | 0.21 | 190 | 350 | 0.63 | 4 | 17 | 14 | 93 | 7.6 | 770 | 28 | 17 | 8.7 | 4 | 0.5 | 14 | 3.9 | 320 | 2700 | fold change (FC) [21]: 3.2; fold change (FC) [22]: 98; fold change (FC) [23]: 2.6; EC50 [24]: 1000 nM; EC50 [25]: 87 nM; fold change (FC) [26]: 59; fold change (FC) [27]: 0.41; EC50 [28]: 1600 nM; fold change (FC) [29]: 6.5; EC50 [30]: 2700 nM; EC50 [31]: 110 nM; EC50 [32]: 180 nM; fold change (FC) [33]: 38; fold change (FC) [34]: 0.34; fold change (FC) [35]: 150
